For experiment [1], the target named is T1, Pyruvate kinase PKM (Homo sapiens, UniProt P14618). Briefly: Activation of PKM2 (unknown origin) assessed as increase in tetramer formation by measuring scattering by Dynamic Light Scattering assay. Particulars: filed as activator.
Target sequence in this assay (P14618 2-531 limits assumed): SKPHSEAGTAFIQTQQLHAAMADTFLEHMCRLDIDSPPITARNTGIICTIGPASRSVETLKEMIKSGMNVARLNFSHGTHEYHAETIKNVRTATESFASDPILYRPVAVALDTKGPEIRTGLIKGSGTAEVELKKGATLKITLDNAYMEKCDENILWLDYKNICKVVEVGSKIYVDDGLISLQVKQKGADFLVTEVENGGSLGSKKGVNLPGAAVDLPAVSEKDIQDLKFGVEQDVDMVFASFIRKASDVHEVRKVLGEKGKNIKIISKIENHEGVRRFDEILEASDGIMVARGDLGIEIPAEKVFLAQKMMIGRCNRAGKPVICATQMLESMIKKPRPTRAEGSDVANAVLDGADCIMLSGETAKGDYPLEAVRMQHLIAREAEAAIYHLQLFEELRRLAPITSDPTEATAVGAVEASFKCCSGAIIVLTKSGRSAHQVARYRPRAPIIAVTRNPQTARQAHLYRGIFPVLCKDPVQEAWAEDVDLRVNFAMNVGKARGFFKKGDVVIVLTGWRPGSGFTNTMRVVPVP
Experiment [2] has as its system MCF7. Description: Induction of apoptosis in human MCF7 cells assessed as late apoptotic cells at 100 nM incubated for 48 hrs by AnnexinV/PI staining based flow cytometry. It is filed as functional.
For a further experiment, the system named is MDA-MB-231. Briefly: Growth inhibition of human MDA-MB-231 cells by MTT assay. The experiment is classed as functional, cell-based. In short, it runs like this: (§1)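 Cells were treated with varying compound concentrations and viability was read by MTT assay. IC50 values are reported ± error. Normal fibroblasts were tested alongside.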
The subject of experiment [3] is MCF7. Briefly: Induction of apoptosis in human MCF7 cells assessed as early apoptotic cells at 100 nM incubated for 48 hrs by AnnexinV/PI staining based flow cytometry. It is filed as functional.
Experiment [4] in a line: Growth inhibition of human BCL2 Jurkat cells by MTT assay. The experiment is classed as functional. The essentials:
as §1

Experiment [5] in a line: Growth inhibition of human Mesenchymal stem cells by MTT assay. The experiment is classed as tissue-based. The essentials: as §1
For experiment [6], the system named is MCF7. Description: Growth inhibition of human MCF7 cells by MTT assay. The experiment is classed as functional, cell-based. In short, it runs like this: as §1
The test system of experiment [7] is MCF7. Briefly: Induction of apoptosis in human MCF7 cells assessed as necrotic cells at 100 nM incubated for 48 hrs by AnnexinV/PI staining based flow cytometry. It is filed as functional.
Experiment [8] has as its system MCF7. Briefly: Induction of apoptosis in human MCF7 cells assessed as viable cells at 100 nM incubated for 48 hrs by AnnexinV/PI staining based flow cytometry. It is filed as functional. Conditions: read-out: Activity.
The subject of the next experiment is COLO 201. Description: Growth inhibition of human Colo-201 cells by MTT assay. The experiment is classed as functional, cell-based. In short, it runs like this:
as §1

Experiment [9] concerns the target T1, Pyruvate kinase PKM. Briefly: Activation of […] in human MCF7 cells assessed as increase in tetramer formation at 100 nM measured after 48 hrs by DSS cross linker assay. Conditions: filed as activator. The experiment is classed as cell-based. In short, it runs like this: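 MCF-7 cells exposed to 100 nM for 48 h, then cross-linked with disuccinimidyl suberate (DSS). Tetrameric PKM2 was read as the 250 kDa band and compared with untreated MCF-7 control cells.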
Target sequence in this assay (P14618 2-531 limits assumed): as above

Experiment [10] has as its target T1, Pyruvate kinase PKM. Description: Activation of PKM2 (unknown origin) by pyruvate kinase-lactate dehydrogenase coupled assay.
Target sequence in this assay (P14618 whole entry): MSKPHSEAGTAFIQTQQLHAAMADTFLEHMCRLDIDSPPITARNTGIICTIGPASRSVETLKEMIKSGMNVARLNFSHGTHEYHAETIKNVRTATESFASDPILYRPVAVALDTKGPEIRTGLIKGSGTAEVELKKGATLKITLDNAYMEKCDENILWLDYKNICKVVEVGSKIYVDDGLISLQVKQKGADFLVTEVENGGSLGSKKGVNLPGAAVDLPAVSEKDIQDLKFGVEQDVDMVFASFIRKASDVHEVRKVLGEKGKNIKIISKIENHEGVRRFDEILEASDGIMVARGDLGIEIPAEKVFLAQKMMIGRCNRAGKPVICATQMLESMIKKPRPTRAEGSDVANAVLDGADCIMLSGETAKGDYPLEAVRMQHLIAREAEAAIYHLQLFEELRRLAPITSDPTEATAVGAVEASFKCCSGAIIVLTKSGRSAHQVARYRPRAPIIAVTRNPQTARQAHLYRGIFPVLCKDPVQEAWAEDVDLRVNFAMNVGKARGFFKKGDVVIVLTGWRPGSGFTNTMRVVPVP

Calls of active or inactive are those of the source. The calls are words filed in the database; no cut-off is given here.

As to `CCOC(=O)/C(=C\c1ccc(B(O)O)cc1)C(=O)c1sc(Nc2ccc(Cl)cc2)nc1N(C)C`, the outcome at Pyruvate kinase PKM [1] and on Pyruvate kinase PKM [9] was Active. The Activity in the experiment with MCF7 [2] stood at 23.5%; in the experiment with MCF7 [3] it was 8.81%; with MCF7 [7] it was 22.37%. For the same compound, the IC50 in the experiment on MDA-MB-231 came to 34.9 µM; in experiment [4] it was 2.82 µM; in experiment [5] it was 23.9 µM; with MCF7 [6], 0.08 µM; in the experiment with COLO 201, 3.75 µM. The viability at 0.1 µM with MCF7 [8] was 45.3%. At Pyruvate kinase PKM [10], the EC50 was determined as 5.69 µM.

Consider `CCOC(=O)/C(=C\c1ccc(B(O)O)cc1)C(=O)c1sc(Nc2ccc(OC)cc2)nc1N(C)C`, for which the 50% inhibitory concentration (IC50) stood at 58.7 µM with MDA-MB-231; 0.57 µM in experiment [4]; 25.8 µM in experiment [5]; 2.72 µM in the experiment with MCF7 [6]; 5.5 µM in the experiment with COLO 201. In addition, the EC50 at Pyruvate kinase PKM [10] worked out at 8.17 µM.

As for `COc1cccc2c1C(=O)c1c(O)c3c(c(O)c1C2=O)C[C@@](O)(C(=O)CO)C[C@@H]3O[C@H]1C[C@H](N)[C@H](O)[C@H](C)O1` [DOXORUBICIN], the IC50 came out at 1.3 µM in the experiment on MDA-MB-231, 3.03 µM in [4], 2.37 µM in [5] and 0.8 µM with COLO 201.

Turning to `CCOC(=O)/C(=C\c1ccc(B(O)O)cc1)C(=O)c1sc(Nc2ccc(F)cc2)nc1-c1ccccc1`, the IC50 in the experiment on MDA-MB-231 worked out at 36.6 µM; in [4], 0.09 µM; in experiment [5] it was 29.4 µM; in the experiment on MCF7 [6], 2.71 µM; in the experiment on COLO 201, 5.58 µM. In addition, a half-maximal response at Pyruvate kinase PKM [10] (EC50) required 6.11 µM.

As to `CCOC(=O)/C(=C\c1ccc(B(O)O)cc1)C(=O)c1sc(Nc2ccccc2)nc1N(C)C`, the IC50 with MDA-MB-231 was 38 µM; in experiment [4], 6.36 µM; in [5] it was 40.6 µM; in the experiment with MCF7 [6], 1.5 µM; in the experiment on COLO 201 it was 2.81 µM. The compound also gave an EC50 at Pyruvate kinase PKM [10] of 7.15 µM.

The values are drawn from ChEMBL document CHEMBL4819109, “Discovery of boronic acid-based potent activators of tumor pyruvate kinase M2 and development of gastroretentive nanoformulation for oral dosing” (Bioorg Med Chem Lett, 2021).
